Non-standard residues stand in square brackets, D forms with d. Residues, ends and D or L forms follow the SMILES beside them. ξ: configuration not given here. *: point of attachment. X1 = COc1ccc(/C=C\c2cc(OC)c(OC)c(OC)c2)cc1N*; 2Abz = Nc1ccccc1C(=O)O; ξNle = CCCCC(N)C(=O)O; Bz = O=C(c1ccccc1)*
Legend:
[1] = Ratio of compound CC50 to CA4 CC50 for human HuH7 cells measured after 72 hrs by cell titer blue assay; format: ADME, cell-based, Huh-7
dengue virus type 2 [2] = assay: Antiviral activity against wild type Dengue virus serotype 2 infected in human HuH7 cells assessed as reduction in viral titer at 25 uM measured after 24 hrs by Cell-Titer Glo luminescent assay relative to control; format: functional; settings: Huh-7, 24 h
Method in brief: (§1)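 Cells treated 24 h before titer readout; virus-containing supernatant split into duplicates, plaques counted and averaged, reduction calculated versus untreated blank; single-point experiment.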

[3] = Cytotoxicity against human HuH7 cells assessed as reduction in cell viability measured after 72 hrs by cell titer blue assay; format: cell-based, Huh-7
Zika virus [4] = assay: Antiviral activity against Zika virus infected in human HuH7 cells assessed as reduction in viral titer at 5 uM measured after 24 hrs by Cell-Titer Glo luminescent assay relative to control; format: functional; settings: Huh-7, 24 h
Method in brief: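 Readout began after 24 h. This was a single-point experiment. Virus-containing supernatant was aliquoted in duplicate, plaques were counted and averaged, and reduction was calculated against an untreated blank.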

[5] = Cytotoxicity against human HuH7 cells assessed as reduction in cell viability measured after 24 hrs by cell titer blue assay; format: cell-based, Huh-7
Genome polyprotein [6] = biological target: T1, Genome polyprotein (dengue virus type 2, UniProt P29990); assay: Prodrug activation assessed as Dengue virus serotype 2 NS2B-NS3 protease expressed in Escherichia coli BL21 lambda (DE3) cells-mediated compound hydrolysis in TRIS buffer at pH 9 at 500 uM incubated for 2 hrs by HPLC-UV analysis; settings: dengue virus type 2, pH 9, 2 h
Method in brief: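 DENV protease at 1 μM with substrate at 500 μM in pH 9 buffer, incubated 2 h at 37 °C; fraction hydrolysed determined, triplicate wells.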

[7] = Cytotoxicity against human HeLa cells assessed as reduction in cell viability measured after 72 hrs by cell titer blue assay; format: cell-based
HeLa [8] = assay: Ratio of compound CC50 to CA4 CC50 for human HeLa cells measured after 72 hrs by cell titer blue assay; format: ADME, cell-based
Huh-7 [9] = assay: Cytotoxicity against human HuH7 cells assessed as induction of mitosis after 24 hrs; format: cell-based; settings: huh-7, 24 h
HeLa [10] = assay: Cytotoxicity against human HeLa cells assessed as cell doubling time by cell titer blue assay; format: cell-based
Huh-7 [11] = assay: Cytotoxicity against human HuH7 cells assessed as cell doubling time by cell titer blue assay; format: cell-based
dengue virus type 2 [12] = assay: Antiviral activity against wild type Dengue virus serotype 2 infected in human HuH7 cells assessed as reduction in viral titer measured after 24 hrs by Cell-Titer Glo luminescent assay; format: functional, organism-based; settings: Huh-7, 24 h
Genome polyprotein [13] = biological target: T1, Genome polyprotein; assay: Inhibition of Dengue virus NS2B-NS3 protease using FRET Abz-Nle-Lys-Arg-Arg-Ser-3-(NO2)Tyr as substrate
Genome polyprotein [14] = biological target: T1, Genome polyprotein; assay: Inhibition of Dengue virus serotype 2 NS2B-NS3 protease expressed in Escherichia coli BL21 lambda (DE3) cells preincubated with enzyme for 15 mins followed by 2-Abz-Nle-Lys-Arg-Arg-Ser-(3-NO2)-Tyr-NH2 FRET substrate addition measured for 15 mins by fluorescence analysis
Zika virus [15] = assay: Antiviral activity against Zika virus infected in human HuH7 cells assessed as reduction in viral titer at 50 uM measured after 24 hrs by Cell-Titer Glo luminescent assay relative to control; format: functional; settings: Huh-7, 24 h; method in brief: as §1
Trypsin = Trypsin (Homo sapiens, UniProt P07477+P07478+P35030); assay: Prodrug activation assessed as trypsin (unknown origin)-mediated compound hydrolysis in TRIS buffer at pH 9 at 100 uM incubated for 2 hrs; format: protein assay; settings: pH 9, 2 h

SMILES	selectivity ratio at 72 h [1]	inhibition at 25 µM (dengue virus type 2 [2]) [%]	CC50 at 72 h [3] [nM]	inhibition at 5 µM (Zika virus [4]) [%]	CC50 at 24 h [5] [nM]	Drug metabolism (Genome polyprotein [6])	CC50 at 72 h [7] [nM]	Ratio (HeLa [8])	Activity (Huh-7 [9])	Time (HeLa [10]) [h]	Time (Huh-7 [11]) [h]	EC50 (dengue virus type 2 [12]) [nM]	IC50 (Genome polyprotein [13]) [nM]	IC50 (Genome polyprotein [14]) [nM]	inhibition at 50 µM (Zika virus [15]) [%]	Drug metabolism (Trypsin)
COc1ccc(/C=C\c2cc(OC)c(OC)c(OC)c2)cc1N	20 to 2000	66	3.93	84	> 100000	Metabolite_Notdetected	1.47	20 to 2000								
COc1ccc(/C=C\c2cc(OC)c(OC)c(OC)c2)cc1O [COMBRETASTATIN A4]			1.05	70	38300	Metabolite_Notdetected	0.428		Toxic	24	48	870				
COc1ccc(/C=C\c2cc(OC)c(OC)c(OC)c2)cc1NC(=O)CNC(=O)[C@H](CCCNC(=N)N)NC(=O)[C@H](CCCNC(=N)N)NC(=O)c1ccccc1	20 to 2000	84	26.6		88600	39%	7.2	20 to 2000								
COc1ccc(/C=C\c2cc(OC)c(OC)c(OC)c2)cc1NC(=O)[C@H](CO)NC(=O)[C@H](CCCNC(=N)N)NC(=O)[C@H](CCCCN)NC(=O)c1ccccc1	20 to 2000	61	134		77900	6.3%	61.8	20 to 2000								
COc1ccc(/C=C\c2cc(OC)c(OC)c(OC)c2)cc1NC(=O)CCNC(=O)[C@H](CCCNC(=N)N)NC(=O)[C@H](CCCNC(=N)N)NC(=O)c1ccccc1	20 to 2000	57	156		190000	6.7%	952	20 to 2000								
COc1ccc(/C=C\c2cc(OC)c(OC)c(OC)c2)cc1NC(=O)[C@H](C)N	20 to 2000	64	6.03		123000	Metabolite_Notdetected	6.69	20 to 2000								
COc1ccc(/C=C\c2cc(OC)c(OC)c(OC)c2)cc1NC(=O)[C@H](C)NC(=O)[C@H](CCCNC(=N)N)NC(=O)[C@H](CCCCN)NC(=O)c1ccccc1	20 to 2000	69	71.6		> 100000	5.2%	24.6	20 to 2000								
COc1ccc(/C=C\c2cc(OC)c(OC)c(OC)c2)cc1NC(=O)[C@H](CCCNC(=N)N)NC(=O)[C@@H](N)CCCNC(=N)N													6300			
COc1ccc(/C=C\c2cc(OC)c(OC)c(OC)c2)cc1NC(=O)CNC(=O)[C@H](CCCNC(=N)N)NC(=O)[C@H](CCCCN)NC(=O)c1ccccc1	20 to 2000	53	172		> 100000	32%	78.2	20 to 2000								
CCCCC(NC(=O)c1ccccc1N)C(=O)N[C@@H](CCCCN)C(=O)N[C@@H](CCCNC(=N)N)C(=O)N[C@@H](CCCNC(=N)N)C(=O)N[C@@H](CO)C(=O)N[C@@H](Cc1ccc(O)cc1)C(N)=O (stereo partly drawn) (H-[2Abz][ξNle]KRRSY-NH2)						94%										
COc1ccc(/C=C\c2cc(OC)c(OC)c(OC)c2)cc1NC(=O)[C@H](CO)NC(=O)[C@H](CCCNC(=N)N)NC(=O)[C@H](CCCNC(=N)N)NC(=O)c1ccccc1	20 to 2000	51	23.1		> 100000	3.4%	29.2	20 to 2000						25000	92	Metabolite_Detected
COc1ccc(/C=C\c2cc(OC)c(OC)c(OC)c2)cc1NC(=O)[C@H](C)NC(=O)[C@H](CCCNC(=N)N)NC(=O)[C@H](CCCNC(=N)N)NC(=O)c1ccccc1	20 to 2000	57	191		111000	36%	65.7	20 to 2000								
COc1ccc(/C=C\c2cc(OC)c(OC)c(OC)c2)cc1NC(=O)CN	20 to 2000	69	26.9		173000	Metabolite_Notdetected	37.7	20 to 2000								
COc1ccc(/C=C\c2cc(OC)c(OC)c(OC)c2)cc1NC(=O)CNC(=O)CNC(=O)[C@H](CCCNC(=N)N)NC(=O)[C@H](CCCNC(=N)N)NC(=O)c1ccccc1 (Bz-RRGG-X1)	20 to 2000	55	24		59700	42%	19.5	20 to 2000								Metabolite_Detected

Source: ChEMBL document CHEMBL4364329, “Prodrug Activation by a Viral Protease: Evaluating Combretastatin Peptide Hybrids To Selectively Target Infected Cells” (ACS Med Chem Lett, 2019)
